Tests used:
Rat [1] = test: concentration in kidney after dosing; conditions: 1848 h; dosed: Perfluorodecanoic acid; 10 mg/kg; oral; Female; Harlan Sprague Dawley
Rat [2] = test: concentration in liver after dosing; conditions: 864 h; dosed: Perfluorodecanoic acid; 10 mg/kg; oral; Female; Harlan Sprague Dawley
Rat [3] = test: concentration in liver after dosing; conditions: 1848 h; dosed: Perfluorodecanoic acid; 10 mg/kg; oral; Female; Harlan Sprague Dawley
Rat [4] = test: concentration in plasma after dosing; conditions: dosed: Perfluorodecanoic acid, 2 mg/kg, iv, Male, F344
Rat [5] = test: concentration in plasma after dosing; conditions: 2 h; dosed: Di-n-butyl phthalate; 100 mg/kg; oral; Male; Sprague-Dawley
Rat [6] = test: concentration in plasma after dosing; conditions: 3 h; dosed: Di-n-butyl phthalate; 50 mg/kg; oral; Male; Sprague-Dawley
Rat [7] = test: concentration in plasma after dosing; conditions: 3 h; dosed: Di-n-butyl phthalate; 50 mg/kg; oral; Male; Sprague-Dawley; remark: listed apart in the source
Rat [8] = test: concentration in plasma after dosing; conditions: dosed: dichloroacetic acid, 40 mg/kg, oral, Female, Harlan Sprague Dawley
human = conditions: dosed: trichloroethylene, 100 ppm, inhalation, duration: 4 hr, person
Procedure, shortened: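 Points were largely digitised from plot screenshots with WebPlotDigitizer or otherwise copied from tables, and they remain in the units each source reported. They come from published in vivo toxicokinetic studies and two structured collections. Sampling and analytical methods follow each source and were often not reported.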

Rat [9] = test: concentration in thymus after dosing; conditions: 1 h; dosed: Bis 2-Chloroethoxy Methane; 20 mg/kg; iv; Male; F344
Rat [10] = test: concentration in plasma after dosing; conditions: 1 h; dosed: Bis 2-Chloroethoxy Methane; 20 mg/kg; iv; Female; F344
Rat [11] = test: concentration in thymus after dosing; conditions: 3 h; dosed: Bis 2-Chloroethoxy Methane; 20 mg/kg; iv; Male; F344
Rat [12] = test: concentration in heart after dosing; conditions: 1 h; dosed: Bis 2-Chloroethoxy Methane; 20 mg/kg; iv; Male; F344
Rat [13] = test: concentration in plasma after dosing; conditions: 6 h; dosed: Bis 2-Chloroethoxy Methane; 20 mg/kg; iv; Male; F344
Rat [14] = test: concentration in heart after dosing; conditions: 2 h; dosed: Bis 2-Chloroethoxy Methane; 20 mg/kg; iv; Female; F344
Rat [15] = test: concentration in plasma after dosing; conditions: 10 min; dosed: Bis 2-Chloroethoxy Methane; 20 mg/kg; iv; Male; F344
Rat [16] = test: concentration in plasma after dosing; conditions: 10 min; dosed: Bis 2-Chloroethoxy Methane; 20 mg/kg; iv; Male; F344; remark: listed apart in the source
Rat [17] = test: concentration in thymus after dosing; conditions: 2 h; dosed: Bis 2-Chloroethoxy Methane; 20 mg/kg; iv; Female; F344
Rat [18] = test: concentration in heart after dosing; conditions: 1 h; dosed: Bis 2-Chloroethoxy Methane; 20 mg/kg; iv; Female; F344
Rat [19] = test: concentration in liver after dosing; conditions: 3 h; dosed: Fluorotelomer alcohol 8+2; 24 mg/kg; oral; Male; Harlan Sprague Dawley
Rat [20] = test: concentration in liver after dosing; conditions: 12 h; dosed: Fluorotelomer alcohol 8+2; 24 mg/kg; oral; Male; Harlan Sprague Dawley
Rat [21] = test: concentration in plasma after dosing; conditions: 3 h; dosed: Fluorotelomer alcohol 8+2; 12 mg/kg; iv; Male; F344
Rat [22] = test: concentration in plasma after dosing; conditions: dosed: Fluorotelomer alcohol 8+2, 40 mg/kg, iv, Male, F344
Rat [23] = test: concentration in plasma after dosing; conditions: dosed: Fluorotelomer alcohol 8+2, 40 mg/kg, iv, Female, Harlan Sprague-Dawley
Rat [24] = test: concentration in liver after dosing; conditions: 8 h; dosed: Thiodiglycolic Acid; 20 mg/kg; iv; Female; Harlan Sprague Dawley
Rat [25] = test: concentration in thymus after dosing; conditions: 10 min; dosed: Thiodiglycolic Acid; 20 mg/kg; iv; Male; F344
Rat [26] = test: concentration in thymus after dosing; conditions: 4 h; dosed: Thiodiglycolic Acid; 20 mg/kg; iv; Male; Harlan Sprague Dawley
Rat [27] = test: concentration in plasma after dosing; conditions: 3 h; dosed: Thiodiglycolic Acid; 20 mg/kg; iv; Female; Harlan Sprague Dawley
Rat [28] = test: concentration in thymus after dosing; conditions: 10 h; dosed: Thiodiglycolic Acid; 20 mg/kg; iv; Male; F344
Rat [29] = test: concentration in heart after dosing; conditions: 2 h; dosed: Thiodiglycolic Acid; 20 mg/kg; iv; Male; Harlan Sprague Dawley
Rat [30] = test: concentration in plasma after dosing; conditions: 10 min; dosed: Thiodiglycolic Acid; 20 mg/kg; iv; Male; F344
Rat [31] = test: concentration in heart after dosing; conditions: 40 min; dosed: Thiodiglycolic Acid; 20 mg/kg; iv; Female; Harlan Sprague Dawley
Rat [32] = test: concentration in plasma after dosing; conditions: 10 min; dosed: Thiodiglycolic Acid; 20 mg/kg; iv; Male; F344; remark: listed apart in the source
Rat [33] = test: concentration in thymus after dosing; conditions: 5.333 h; dosed: Thiodiglycolic Acid; 20 mg/kg; iv; Female; Harlan Sprague Dawley
Rat [34] = test: concentration in plasma after dosing; conditions: 9 h; dosed: Primidone; 80 mg/kg; oral; Male; F344
Rat [35] = test: concentration in plasma after dosing; conditions: 1.5 h; dosed: Primidone; 130 mg/kg; oral; Female; F344

O=C(O)C(F)(F)C(F)(F)C(F)(F)C(F)(F)C(F)(F)C(F)(F)C(F)(F)C(F)(F)C(F)(F)F [Perfluorodecanoic acid]
concentration in kidney (Rat [1]): 10100 ng/g
concentration in liver (Rat [2]): 43600 ng/g
concentration in liver (Rat [3]): 27400 ng/g
concentration in plasma (Rat [4]; 24 h): 5820 ng/mL
concentration in plasma (Rat [4]; 1848 h): 764 ng/mL

CCCCOC(=O)c1ccccc1C(=O)O [Mono-n-butyl phthalate]
concentration in plasma (Rat [5]): 3520 ng/mL
concentration in plasma (Rat [6]): 3050 ng/mL
concentration in plasma (Rat [7]): 1180 ng/mL

O=C(O)C(Cl)Cl [dichloroacetic acid]
concentration in plasma (Rat [8]; 10 min): 6310 ng/mL
concentration in plasma (Rat [8]; 1.5 h): 2780 ng/mL

O=C(O)C(Cl)(Cl)Cl [trichloroacetic acid]
amount in urine after dosing (human; 1 h): 0.21 mg
amount in urine after dosing (human; 2 h): 0.25 mg
amount in urine after dosing (human; 4 h): 0.57 mg
amount in urine after dosing (human; 8 h): 2.37 mg
amount in urine after dosing (human; 12 h): 1.32 mg
amount in urine after dosing (human; 16 h): 0.93 mg
amount in urine after dosing (human; 24 h): 2.15 mg
amount in urine after dosing (human; 36 h): 4.32 mg
amount in urine after dosing (human; 48 h): 8.17 mg
amount in urine after dosing (human; 60 h): 7.79 mg
amount in urine after dosing (human; 72 h): 7.83 mg
amount in urine after dosing (human; 84 h): 6.95 mg
amount in urine after dosing (human; 96 h): 4.34 mg
amount in urine after dosing (human; 108 h): 4.56 mg
amount in urine after dosing (human; 120 h): 3.32 mg
amount in urine after dosing (human; 132 h): 3.23 mg
amount in urine after dosing (human; 144 h): 4 mg
amount in urine after dosing (human; 156 h): 2.44 mg
amount in urine after dosing (human; 168 h): 1.44 mg
amount in urine after dosing (human; 180 h): 2.55 mg

ClCCOCOCCCl [Bis 2-Chloroethoxy Methane]
concentration in thymus (Rat [9]): 7380 ng/g
concentration in plasma (Rat [10]): 1240 ng/mL
concentration in thymus (Rat [11]): 134 ng/g
concentration in heart (Rat [12]): 1380 ng/g
concentration in plasma (Rat [13]): 12.2 ng/mL
concentration in heart (Rat [14]): 247 ng/g
concentration in plasma (Rat [15]): 11000 ng/mL
concentration in plasma (Rat [16]): 9480 ng/mL
concentration in thymus (Rat [17]): 376 ng/g
concentration in heart (Rat [18]): 1380 ng/g

OCCC(F)(F)C(F)(F)C(F)(F)C(F)(F)C(F)(F)C(F)(F)C(F)(F)C(F)(F)F [Fluorotelomer alcohol 8+2]
concentration in liver (Rat [19]): 2220 ng/g
concentration in liver (Rat [20]): 968 ng/g
concentration in plasma (Rat [21]): 106 ng/mL
concentration in plasma (Rat [22]; 0.25 h): 14200 ng/mL
concentration in plasma (Rat [22]; 6 h): 186 ng/mL
concentration in plasma (Rat [23]; 1 h): 2530 ng/mL
concentration in plasma (Rat [23]; 24 h): 24.5 ng/mL

O=C(O)CSCC(=O)O [Thiodiglycolic Acid]
concentration in liver (Rat [24]): 29000 ng/g
concentration in thymus (Rat [25]): 6960 ng/g
concentration in thymus (Rat [26]): 1490 ng/g
concentration in plasma (Rat [27]): 535 ng/mL
concentration in thymus (Rat [28]): 477 ng/g
concentration in heart (Rat [29]): 1440 ng/g
concentration in plasma (Rat [30]): 25400 ng/mL
concentration in heart (Rat [31]): 3040 ng/g
concentration in plasma (Rat [32]): 34600 ng/mL
concentration in thymus (Rat [33]): 547 ng/g

CCC1(c2ccccc2)C(=O)NC(=O)NC1=O [Phenobarbital]
concentration in plasma (Rat [34]): 6800 ng/mL
concentration in plasma (Rat [35]): 990 ng/mL
